Among the data in PubChem BioAssay AID493134 (Broad Institute, 2011) are AC50 and activity change, negative = inhibition values, retold here.

One may read the AC50 as the concentration at which the activity in the assay is half-maximal.

“And” between values parts separate entries of the source, which are not always exact repeats. Equal entries are not always repeated. The source made the active and inactive calls.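 How the source made its calls: active means growth inhibition with fitted half-maximal dose at or below ten times the top tested dose; inconclusive means flat curve with inhibition of 30 to 70%, or poor fit; inactive means the rest.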 A value given as a limit tells only on which side of the number the result lay.

For the first assay, the system named is C. albicans CaCi-2 growth, Alamar Blue fluorescence, 48 h. In words: growth inhibition of C. albicans without azole, dose response, counter-screen for antifungal drug resistance project, CaCi-2 strain, Alamar Blue, dry powder, set 7 (AID 493134).
Conditions: not given
In a few lines: (§1)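 Test system: resistant C. albicans strain CaCi-2 / Doses: pinned test compound / Incubation: 48 h compound exposure at 37 °C / Detection: Alamar Blue fluorescence, 1:200 final, Ex 544 nm, Em 590 nm / Read-out: relative growth as intrinsic toxicity counterscreen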
`COC(=O)Cn1nc(-c2ccccc2)c2ccc(C(F)(F)F)cc21`: the AC50 was 16.4 µM.

In the case of `COC(=O)Cn1c2ccccc2c2nc3n(c(=O)c21)CCS3`, the AC50 was > 26 µM (inactive).

`COC(=O)Cn1nc(-c2ccccc2)c2cc(OC)ccc21`: the concentration at half-maximal activity (AC50) is 20.3 µM.

Test system in the next assay: not listed separately
The assay is described as above. The note with it: C. albicans CaCi-2 growth, Alamar Blue fluorescence, 48 h; at 19.5 µM (top of the series). In a few lines:
as §1
Background: The colour change of resazurin is a common sign of viable cells or microbes.
For the molecule `COC(=O)Cn1nc(-c2cncnc2)c2ccccc21`, the activity change, negative = inhibition was 7.98% (inactive).

Staying with this assay, now noted: C. albicans CaCi-2 (fluconazole-resistant clinical isolate) growth, Alamar Blue fluorescence, 48 h; at 26 µM (top of the series).
As for `COC(=O)Cn1nc(-c2cccc(OC)c2)c2ccccc21`, the activity change, negative = inhibition is -0.691% (inactive).

As for `N#CCn1nc(-c2ccccc2)c2ccccc21`, the activity change, negative = inhibition is 11% (inactive).

In the case of `COC(=O)Cn1nc(-c2cccc(C)c2)c2ccccc21`, the activity change, negative = inhibition is 7.2% (inactive).

Turning to `COC(=O)Cn1nc(-c2ccccc2)c2ccc(C)cc21`, the activity change, negative = inhibition is 0.047% (inactive).

With `COC(=O)Cn1nc(-c2cccc(F)c2)c2ccccc21`, the activity change, negative = inhibition is 16% (inactive).

`CN(C)C(=O)Cn1nc(-c2ccccc2)c2ccccc21`: the activity change, negative = inhibition is -25% (inactive).

For the molecule `COC(=O)Cn1nc(-c2ccccc2C)c2ccccc21`, the activity change, negative = inhibition was -21.2% (inactive).

For `O=C(Cn1nc(-c2ccccc2)c2ccccc21)Oc1ccccc1`, the activity change, negative = inhibition is 6.4% (inactive).

Take `CC(C)(C)OC(=O)Cn1nc(-c2ccccc2)c2ccccc21`: the activity change, negative = inhibition was -0.465% (inactive).

As to `COC(=O)Cn1nc(-c2ccccc2)c2ccccc21`, the activity change, negative = inhibition was -5.47% (inactive).

As for `COC(=O)Cn1nc(-c2ccccc2OC)c2ccccc21`, the activity change, negative = inhibition was -23.3% (inactive).

On to `CC(C)OC(=O)Cn1nc(-c2ccccc2)c2ccccc21`, for which the activity change, negative = inhibition was -0.006% (inactive).

In the case of `c1ccc(-c2nn(Cc3nn[nH]n3)c3ccccc23)cc1`, the activity change, negative = inhibition is 9.64% (inactive).

As to `COC(=O)Cn1nc(-c2ccccc2)c2cc(F)ccc21`, the activity change, negative = inhibition was -6.49% (inactive).

For the molecule `COC(=O)Cn1nc(-c2ccccc2)c2ccc(OC)cc21`, the activity change, negative = inhibition was -26.5% (inactive).

As for `COC(=O)Cn1nc(-c2ccccc2)c2cc(C)ccc21`, the activity change, negative = inhibition was 2.54% (inactive).

Consider `COC(=O)Cn1nc(-c2ccc(C(F)(F)F)cc2)c2ccccc21`, for which the activity change, negative = inhibition was 4.42% (inactive).

Take `COC(=O)Cn1nc(-c2ccccc2)c2ccc(C#N)cc21`: the activity change, negative = inhibition was 21.8% (inactive).

Regarding `COCCn1nc(-c2ccccc2)c2ccccc21`, the activity change, negative = inhibition is -0.717% (inactive).

Regarding `O=C(Cn1c2ccccc2c2nc3n(c(=O)c21)CCS3)N1CCCC1`, the activity change, negative = inhibition is -14.3% (inactive) and -26.7% (inactive).

In the case of `CCOC(=O)Cn1nc(-c2ccccc2)c2ccccc21`, the activity change, negative = inhibition is -5.31% (inactive).

As for `COC(=O)Cn1nc(-c2ccccc2)c2ccc(F)cc21`, the activity change, negative = inhibition was 5.28% (inactive).
